Experiments:
[1] = Neuroprotective activity against 6-OHDA-induced toxicity in rat PC12 cells assessed as cell survival at 20 uM preincubated for 24 hrs followed by 6-OHDA addition measured after 24 hrs by MTT assay relative to control; assay type: functional; conditions: PC-12, read-out: Survival
How it was run: (§1)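 PC12 cells seeded 5×10^3/well, after 24 h given compound at 20 μM for 24 h at 37 °C, then exposed to 6-OHDA (40 μM) or rotenone (1 μM) for 24 h. […] Mean ± SEM of three independent experiments.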

[2] = Cytotoxicity against rat PC12 cells assessed as cell survival at 100 uM after 24 hrs by MTT assay relative to control; assay type: toxicity, PC-12; conditions: read-out: Survival
[3] = Neuroprotective activity against rotenone-induced toxicity in rat PC12 cells assessed as cell survival at 20 uM preincubated for 24 hrs followed by rotenone addition measured after 24 hrs by MTT assay relative to control; assay type: functional; conditions: PC-12, read-out: Survival; how it was run: as §1
[4] = target: T1, Amine oxidase [flavin-containing] A (Homo sapiens, UniProt P21397)
T1 sequence (P21397 whole entry): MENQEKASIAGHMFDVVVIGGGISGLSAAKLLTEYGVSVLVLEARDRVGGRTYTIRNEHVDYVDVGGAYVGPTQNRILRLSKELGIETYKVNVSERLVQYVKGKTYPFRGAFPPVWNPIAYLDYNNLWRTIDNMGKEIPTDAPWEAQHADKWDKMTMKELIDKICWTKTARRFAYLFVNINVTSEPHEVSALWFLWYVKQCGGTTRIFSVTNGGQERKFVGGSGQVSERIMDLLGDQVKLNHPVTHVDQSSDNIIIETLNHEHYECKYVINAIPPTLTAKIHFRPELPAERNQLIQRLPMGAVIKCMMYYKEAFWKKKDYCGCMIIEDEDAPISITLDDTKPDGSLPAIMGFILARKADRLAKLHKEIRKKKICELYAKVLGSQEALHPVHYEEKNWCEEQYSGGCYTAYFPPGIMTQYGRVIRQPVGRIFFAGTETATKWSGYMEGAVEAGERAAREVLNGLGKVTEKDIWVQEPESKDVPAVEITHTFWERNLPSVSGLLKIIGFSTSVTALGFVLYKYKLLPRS

[5] = Cytotoxicity against rat PC12 cells assessed as cell survival at 20 uM after 72 hrs by MTT assay relative to control; assay type: toxicity, PC-12; conditions: read-out: Survival
[6] = in vitro; conditions: PAMPA
[7] = target: T1, Amine oxidase [flavin-containing] A; test: Inhibition of recombinant human MAO-A using kynuramine as substrate assessed as decrease in 4-hydroxyquinoline production incubated for 20 mins by fluorescence spectrophotometry

Row | Structure (SMILES) | viability at 20 µM [1] [%] | viability at 24 h, 100 µM [2] [%] | viability at 20 µM [3] [%] | IC50 [4] [µM] | viability at 72 h, 20 µM [5] [%] | Papp at 16 h, 100 ug/ml [6] [×10⁻⁶ cm/s] | IC50 [7] [µM]
1 | O=c1ccoc2cc(OCc3cccc(Cl)c3)ccc12 | 117 | 73.5 | 101 | 23.6 | 119 |  | 
2 | CC(=O)c1ccc(OCc2ccc(F)cc2)cc1F | 105 | 106 | 114 | > 100 | 123 |  | 
3 | CC(=O)c1ccc(OCc2cccc(F)c2)cc1O | 133 | 107 | 106 | > 100 | 115 | 15.9 | 50.7
4 | CC(=O)c1ccc(OCc2ccc(Cl)cc2)cc1F | 142 | 105 | 101 | 89 | 113 |  | 
5 | Cc1c(C)c2ccc(OCc3ccc(F)c(F)c3)cc2oc1=O | 138 | 106 | 117 |  | 102 |  | 
6 | O=c1ccoc2cc(OCc3ccc(C(F)(F)F)cc3)ccc12 | 123 | 81.2 | 110 | 18.9 | 110 |  | 
7 | CC(=O)c1ccc(OCc2ccc(F)cc2)cc1 | 116 | 105 | 88.6 | > 100 | 123 |  | 
8 | CC(=O)c1cccc(OCc2ccc(Cl)cc2)c1 | 132 | 117 | 109 |  | 102 |  | 
9 | CC1(C)CC(=O)c2ccc(OCc3ccc(Cl)cc3)cc2O1 | 143 | 110 | 108 | > 100 | 109 |  | 
10 | C#CCN[C@@H]1CCc2ccccc21 [RASAGILINE] | 135 | 86.9 | 109 |  | 101 |  | 
11 | O=C1OCc2cc(OCc3ccc(Cl)cc3)ccc21 | 137 | 86.7 | 113 | 3.61 | 85.7 |  | 
12 | O=C1OCc2cc(OCc3ccc(C(F)(F)F)cc3)ccc21 | 125 |  | 111 | 9.24 | 87.2 |  | 
13 | O=C1CCc2ccc(OCc3cccc(Cl)c3)cc2N1 | 121 | 76.1 | 110 | > 100 | 97.2 |  | 
14 | Cc1c(C)c2ccc(OCc3cccc(F)c3)cc2oc1=O | 130 | 109 | 115 |  | 108 |  | 
15 | CC(=O)c1ccc(OCc2cccc(F)c2)cc1F | 116 | 118 | 109 | > 100 | 119 |  | 
16 | O=C1CCOc2cc(OCc3ccc(Cl)cc3)ccc21 | 143 | 98.6 | 111 |  | 115 |  | 

Row | Structure (SMILES) | viability at 20 µM [1] [%] | viability at 24 h, 100 µM [2] [%] | viability at 20 µM [3] [%] | IC50 [4] [µM] | viability at 72 h, 20 µM [5] [%] | Papp at 16 h, 100 ug/ml [6] [×10⁻⁶ cm/s] | IC50 [7] [µM]
17 | Cc1c(C)c2ccc(OCc3ccc(Cl)cc3)cc2oc1=O | 114 | 106 | 119 |  | 104 |  | 
18 | CC(=O)c1ccc(OCc2cccc(Cl)c2)cc1O | 134 | 110 | 93.3 | 48 | 112 |  | 17.7
19 | CC(=O)c1ccc(OCc2cccc(Cl)c2)cc1 | 123 | 118 | 95.8 | 88.4 | 116 |  | 
20 | O=C1CCCc2cc(OCc3ccc(F)cc3)ccc21 | 139 | 83.3 | 95.9 | 1.29 |  |  | 
21 | CC(=O)c1cccc(OCc2ccc(Br)cc2)c1 | 109 | 122 | 105 | 53.7 | 107 |  | 
22 | O=c1ccoc2ccc(OCc3ccc(F)cc3)cc12 | 115 | 85.2 | 106 | 13.6 | 109 |  | 
23 | CC(=O)c1ccc(OCc2ccc(Cl)cc2)cc1O | 144 | 109 | 105 | 25.3 | 126 | 12.7 | 
24 | O=C1CCCc2cc(OCc3ccc(Cl)cc3)ccc21 | 127 | 91.2 | 110 | 0.34 | 129 |  | 
25 | CC(=O)c1ccc(OCc2ccc(F)cc2)cc1O | 144 | 101 | 98.3 | 43.4 | 109 | 13.5 | 3.7
26 | CC(=O)c1ccc(OCc2cccc(Cl)c2)cc1F | 133 | 108 | 112 | > 100 |  |  | 
27 | O=C1OCc2cc(OCc3ccc(F)cc3)ccc21 | 116 | 64.9 | 114 | 1.33 | 89.7 |  | 
28 | O=c1ccoc2ccc(OCc3ccc(Cl)cc3)cc12 | 122 | 85 | 115 | 4.52 | 108 |  | 
29 | O=C1CCc2ccc(OCc3cccc(Br)c3)cc2N1 | 112 | 80.2 | 134 | 49.2 | 108 | 8.89 | 
30 | O=c1ccoc2cc(OCc3ccc(F)cc3)ccc12 | 124 | 72.9 | 115 | 18.5 | 119 |  | 
31 | CC1(C)CC(=O)c2ccc(OCc3ccc(F)cc3)cc2O1 | 148 | 96.2 | 111 | > 100 | 122 | 9.71 | 

— ChEMBL document CHEMBL3862011, “Neuroprotective effects of benzyloxy substituted small molecule monoamine oxidase B inhibitors in Parkinson's disease” (Bioorg Med Chem, 2016)
